{
  "source": "ChEMBL document CHEMBL3352109",
  "about": "“Synthesis and antifungal activity of substituted salicylaldehyde hydrazones, hydrazides and sulfohydrazides” (Bioorg Med Chem, 2014)",
  "key": {"Nakaseomyces glabratus [1]": {"test_system": "Nakaseomyces glabratus", "assay": "Antifungal activity against Candida glabrata ATCC 48435 by NCCLS method", "type": "functional", "summary_of_the_method": "(§1)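 Broth dilution per NCCLS yeast reference method, in HEPES-buffered RPMI with 1% DMSO. MIC80 is the lowest concentration giving more than 80% growth inhibition versus positive (no-drug) controls. Read by visual scoring, not absorbance. Highest level tested 125 µg/mL.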"}, "[2]": {"test_system": "Vero (Chlorocebus sabaeus)", "assay": "Cytotoxicity against African green monkey Vero cells assessed as reduction in cell viability at MIC80 after 24 hrs by CellTiter 96 non-radioactive cell proliferation assay"}, "Candida albicans [3]": {"test_system": "Candida albicans", "assay": "Antifungal activity against Candida albicans ATCC 10231 by NCCLS method", "type": "functional", "summary_of_the_method": "as §1"}, "Vero [4]": {"test_system": "Vero", "assay": "Cytotoxicity against african green monkey Vero cells assessed as reduction in cell viability at MIC80 after 24 hrs by CellTiter 96 non-radioactive cell proliferation assay relative to control", "type": "cell-based", "details": "chlorocebus sabaeus", "summary_of_the_method": "(§2)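 Cells exposed for 24 h at 37 °C, 5% CO2, to compound diluted in medium at the antifungal MIC and at 5, 10 and 100× MIC. Tetrazolium dye added for 1–4 h, then stop solution for 1 h at room temperature. Formazan read at 570 nm. Viability is the drug-well/no-drug (1% DMSO) control absorbance ratio, with control set to 100%. 0.1% saponin served as the death control. Triplicates, mean ± SD.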"}, "HepG2": {"test_system": "HepG2", "assay": "Cytotoxicity against human HepG2 cells assessed as reduction in cell viability at 100 times MIC80 after 24 hrs by CellTiter 96 non-radioactive cell proliferation assay", "type": "cell-based", "details": "hepg2, 24 h", "summary_of_the_method": "as §2"}, "Vero [5]": {"test_system": "Vero", "assay": "Cytotoxicity against african green monkey Vero cells assessed as reduction in cell viability at 100 times MIC80 after 24 hrs by CellTiter 96 non-radioactive cell proliferation assay", "type": "cell-based", "details": "chlorocebus sabaeus", "summary_of_the_method": "as §2"}, "Nakaseomyces glabratus [6]": {"test_system": "Nakaseomyces glabratus", "assay": "Antifungal activity against Candida glabrata ATCC 48435 at 125 ug/ml by NCCLS method", "type": "functional, organism-based"}, "Candida albicans [7]": {"test_system": "Candida albicans", "assay": "Antifungal activity against Candida albicans ATCC 10231 at 125 ug/ml by NCCLS method", "type": "functional, organism-based"}},
  "note": "Calls of active or inactive are those of the source. No cut-off for these calls is given here.",
  "data": [
    {"compound": "Cc1ccc(O)c(/C=N/NC(=O)c2ccc([N+](=O)[O-])cc2)c1", "values": [
      {"measurement": "MIC80", "setting": "Nakaseomyces glabratus [1]", "result": 0.125, "unit": "µg/mL"},
      {"measurement": "Activity", "setting": "[2]", "result": 20, "unit": "%"},
      {"measurement": "MIC80", "setting": "Candida albicans [3]", "result": 0.5, "unit": "µg/mL"},
      {"measurement": "Activity", "setting": "Vero [4]", "result": 20, "unit": "%"}
    ]},
    {"compound": "O=C(N/N=C/c1cc(Cl)ccc1O)c1ccccc1", "values": [
      {"measurement": "Activity", "setting": "HepG2", "result": "Non-toxic"},
      {"measurement": "MIC80", "setting": "Nakaseomyces glabratus [1]", "result": 0.5, "unit": "µg/mL"},
      {"measurement": "MIC80", "setting": "Candida albicans [3]", "result": 0.5, "unit": "µg/mL"},
      {"measurement": "Activity", "setting": "Vero [5]", "result": "Non-toxic"}
    ]},
    {"compound": "O=C(N/N=C/c1ccccc1O)c1ccc([N+](=O)[O-])cc1", "values": [
      {"measurement": "Activity", "setting": "HepG2", "result": "Non-toxic"},
      {"measurement": "MIC80", "setting": "Nakaseomyces glabratus [1]", "result": 0.5, "unit": "µg/mL"},
      {"measurement": "MIC80", "setting": "Candida albicans [3]", "result": 0.5, "unit": "µg/mL"},
      {"measurement": "Activity", "setting": "Vero [5]", "result": "Non-toxic"}
    ]},
    {"compound": "O=S(=O)(N/N=C/c1ccccc1O)c1ccccc1", "values": [
      {"measurement": "Activity", "setting": "Nakaseomyces glabratus [6]", "result": "inactive"},
      {"measurement": "MIC80", "setting": "Nakaseomyces glabratus [1]", "result": 125, "unit": "µg/mL"},
      {"measurement": "Activity", "setting": "Candida albicans [7]", "result": "inactive"}
    ]},
    {"compound": "O=[N+]([O-])c1cc(/C=N/Nc2ccccc2)c(O)c([N+](=O)[O-])c1", "values": [
      {"measurement": "Activity", "setting": "HepG2", "result": "Non-toxic"},
      {"measurement": "MIC80", "setting": "Nakaseomyces glabratus [1]", "result": 4, "unit": "µg/mL"},
      {"measurement": "MIC80", "setting": "Candida albicans [3]", "result": 2, "unit": "µg/mL"},
      {"measurement": "Activity", "setting": "Vero [5]", "result": "Non-toxic"}
    ]},
    {"compound": "N/N=C/c1ccccc1O", "values": [
      {"measurement": "Activity", "setting": "HepG2", "result": "Non-toxic"},
      {"measurement": "MIC80", "setting": "Nakaseomyces glabratus [1]", "result": 4, "unit": "µg/mL"},
      {"measurement": "MIC80", "setting": "Candida albicans [3]", "result": 16, "unit": "µg/mL"},
      {"measurement": "Activity", "setting": "Vero [5]", "result": "Non-toxic"}
    ]},
    {"compound": "Cc1ccc(O)c(/C=N/NC(=O)c2ccccc2)c1", "values": [
      {"measurement": "MIC80", "setting": "Nakaseomyces glabratus [1]", "result": 1, "unit": "µg/mL"},
      {"measurement": "Activity", "setting": "[2]", "result": 20, "unit": "%"},
      {"measurement": "MIC80", "setting": "Candida albicans [3]", "result": 1, "unit": "µg/mL"},
      {"measurement": "Activity", "setting": "Vero [4]", "result": 20, "unit": "%"}
    ]},
    {"compound": "COc1ccc(S(=O)(=O)N/N=C/c2cc(C)ccc2O)cc1", "values": [
      {"measurement": "Activity", "setting": "Nakaseomyces glabratus [6]", "result": "inactive"},
      {"measurement": "Activity", "setting": "Candida albicans [7]", "result": "inactive"}
    ]},
    {"compound": "Cc1ccc(S(=O)(=O)N/N=C/c2cc(Br)ccc2O)cc1", "values": [
      {"measurement": "Activity", "setting": "Nakaseomyces glabratus [6]", "result": "inactive"},
      {"measurement": "Activity", "setting": "Candida albicans [7]", "result": "inactive"}
    ]},
    {"compound": "Cc1ccc(S(=O)(=O)N/N=C/c2ccccc2O)cc1", "values": [
      {"measurement": "Activity", "setting": "Nakaseomyces glabratus [6]", "result": "inactive"},
      {"measurement": "MIC80", "setting": "Nakaseomyces glabratus [1]", "result": "inactive"},
      {"measurement": "Activity", "setting": "Candida albicans [7]", "result": "inactive"}
    ]},
    {"compound": "COc1ccc(O)c(/C=N/NS(=O)(=O)c2ccc3ccccc3c2)c1", "values": [
      {"measurement": "Activity", "setting": "Nakaseomyces glabratus [6]", "result": "inactive"},
      {"measurement": "Activity", "setting": "Candida albicans [7]", "result": "inactive"}
    ]},
    {"compound": "COc1ccc(O)c(/C=N/NS(=O)(=O)c2ccc([N+](=O)[O-])cc2)c1", "values": [
      {"measurement": "Activity", "setting": "Nakaseomyces glabratus [6]", "result": "inactive"},
      {"measurement": "Activity", "setting": "Candida albicans [7]", "result": "inactive"}
    ]},
    {"compound": "Cc1ccc(S(=O)(=O)N/N=C/c2cc(C)ccc2O)cc1", "values": [
      {"measurement": "Activity", "setting": "Nakaseomyces glabratus [6]", "result": "inactive"},
      {"measurement": "Activity", "setting": "Candida albicans [7]", "result": "inactive"}
    ]},
    {"compound": "Cc1ccc(O)c(/C=N/NS(=O)(=O)c2ccccc2)c1", "values": [
      {"measurement": "Activity", "setting": "Nakaseomyces glabratus [6]", "result": "inactive"},
      {"measurement": "Activity", "setting": "Candida albicans [7]", "result": "inactive"}
    ]},
    {"compound": "O=[N+]([O-])c1ccc(O)c(/C=N/NS(=O)(=O)c2ccc3ccccc3c2)c1", "values": [
      {"measurement": "Activity", "setting": "Nakaseomyces glabratus [6]", "result": "inactive"},
      {"measurement": "Activity", "setting": "Candida albicans [7]", "result": "inactive"}
    ]},
    {"compound": "O=[N+]([O-])c1ccc(S(=O)(=O)N/N=C/c2cc(Cl)ccc2O)cc1", "values": [
      {"measurement": "Activity", "setting": "Nakaseomyces glabratus [6]", "result": "inactive"},
      {"measurement": "Activity", "setting": "Candida albicans [7]", "result": "inactive"}
    ]},
    {"compound": "O=[N+]([O-])c1ccc(S(=O)(=O)N/N=C/c2cc([N+](=O)[O-])ccc2O)cc1", "values": [
      {"measurement": "Activity", "setting": "Nakaseomyces glabratus [6]", "result": "inactive"},
      {"measurement": "Activity", "setting": "Candida albicans [7]", "result": "inactive"}
    ]},
    {"compound": "O=[N+]([O-])c1ccc(S(=O)(=O)N/N=C/c2cc(Br)ccc2O)cc1", "values": [
      {"measurement": "Activity", "setting": "Nakaseomyces glabratus [6]", "result": "inactive"},
      {"measurement": "Activity", "setting": "Candida albicans [7]", "result": "inactive"}
    ]},
    {"compound": "O=S(=O)(N/N=C/c1cc(Br)ccc1O)c1ccc2ccccc2c1", "values": [
      {"measurement": "Activity", "setting": "Nakaseomyces glabratus [6]", "result": "inactive"},
      {"measurement": "Activity", "setting": "Candida albicans [7]", "result": "inactive"}
    ]},
    {"compound": "COc1ccc(O)c(/C=N/NS(=O)(=O)c2ccc(C)cc2)c1", "values": [
      {"measurement": "Activity", "setting": "Nakaseomyces glabratus [6]", "result": "inactive"},
      {"measurement": "Activity", "setting": "Candida albicans [7]", "result": "inactive"}
    ]},
    {"compound": "COc1ccc(O)c(/C=N/NS(=O)(=O)c2ccccc2)c1", "values": [
      {"measurement": "Activity", "setting": "Nakaseomyces glabratus [6]", "result": "inactive"},
      {"measurement": "Activity", "setting": "Candida albicans [7]", "result": "inactive"}
    ]}
  ]
}
